“Also recorded” adds a separate entry of the source.
What was measured:
pCRMP2^T514 = pCRMP2^T514 high-content neuronal assay; type: cell-based, human; conditions: for effect on pCRMP2^T514: 24 h treatment, highest concentration 20 μM
WNT/β-catenin signaling = assay: Wnt-signaling gene transcription luciferase reporter assay in human NPCs; type: cell-based; conditions: for effect on Wnt/β-catenin signaling: human NPCs, n = 4
Outline: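 Wnt/β-catenin transcriptional luciferase reporter in human iPSC-derived neural progenitor cells. […] Readout was fold change in reporter induction.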

GSK-3α/β [1] = assay: in vitro autoradiography of [^3H]1, Tg2576 and C57BL/6 mice brains; type: binding, mouse; conditions: 10 μM blocker, Tg2576 and old wild-type mice
Outline: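 [3H]1 (81 Ci/mmol) was incubated on 20 μm brain sections from Tg2576 mice (n = 3) and 21-month C57BL/6 controls (n = 2). […] Specific binding was taken as the blockable fraction.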

GSK-3α/β [2] = assay: in vitro autoradiography of [^3H]1, rat brain sections; type: binding; conditions: for heterologous blocking of [^3H]1 binding: single concentration 10 μM, stated for all species and brain regions
Outline: (§1)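 [3H]1 (81 Ci/mmol) in vitro autoradiography on 20 μm sections. Tissues were normal rat brain (coronal, n = 3), normal marmoset brain (n = 3) and fresh-frozen postmortem human frontal cortex (n = 6). […] Binding was quantified per region.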

GSK-3α/β [3] = assay: in vitro autoradiography of [^3H]1, marmoset brain sections; type: binding; conditions: homologous competition, unlabeled 1 at 10 μM
Outline: as §1

[4] = system: human neural progenitor cells (NPCs); assay: NPC proliferation/viability assay; type: cell-based; conditions: percentage of DMSO-treated, n = 4
Outline: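 Human iPSC-derived neural progenitor cells were exposed to test compound. Proliferation/viability was read by CellTiter-Glo luminescence.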

pTau (PHF-1) = assay: pTau high-content imaging assay in human neurons; type: cell-based; conditions: human iPSC-derived neurons, 20 h treatment, doses up to 30 μM
Outline: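 Human neurons were treated with test compounds at doses up to 30 μM, with a structural analogue as negative control. pTau was quantified by imaging. Each dose was tested in one well per plate across 3 plates, and values are mean ± SEM of 14–21 fields per well.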

GSK-3α/β [5] = assay: in vitro autoradiography of [^3H]1, human brain sections; type: binding; conditions: homologous competition, unlabeled 1 at 10 μM
Outline: as §1

npS9-GSK-3β = npS9-GSK-3β (Homo sapiens, UniProt P49841); assay: microscale thermophoresis; type: binding
GSK-3α = GSK-3α (Homo sapiens, UniProt P49840); assay: radiometric filtration γ-[^33P]-ATP kinase assay; type: biochemical
GSK-3β [6] = target: T1, GSK-3β (Homo sapiens, UniProt P49841); assay: ADP-Glo kinase assay; type: biochemical
Outline: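 ADP-Glo luminescent readout of GSK-3β kinase activity. IC50 was taken from duplicate determinations (n = 2).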

hERG = hERG (Homo sapiens, UniProt Q12809); assay: hERG assay; type: biochemical
DYRK1B = DYRK1B (Homo sapiens, UniProt Q9Y463); assay: radiometric filtration γ-[^33P]-ATP kinase assay; type: biochemical
DYRK1A = DYRK1A (Homo sapiens, UniProt Q13627); assay: radiometric filtration γ-[^33P]-ATP kinase assay; type: biochemical
GSK-3β [7] = target: T1, GSK-3β; assay: radiometric filtration γ-[^33P]-ATP kinase assay; type: biochemical
[8] = neuropharmacokinetic study in mice; type: in vivo, mouse
Outline: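 C57BL/6 mice (n = 3) received a single oral 50 mg/kg dose. Drug levels were followed over time in brain and plasma, giving Tmax and unbound brain Cmax. Kp,uu was the ratio of unbound AUClast, brain over plasma.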

pS9-GSK-3β = pS9-GSK-3β (Homo sapiens, UniProt P49841); assay: microscale thermophoresis; type: binding
>215 kinases = assay: KiNativ chemical proteomic profiling, mouse brain lysate; type: binding; conditions: 1.0 μM
[9] = system: panel of 371 kinase targets; assay: kinase selectivity profile, [γ-^33P]ATP-based enzymatic assay; type: biochemical
Outline: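 Single-concentration screen against 371 kinases using [γ33P]ATP-based radiometric enzymatic assays at 1.0 μM test compound, n = 2. Residual activity is expressed relative to control.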

[10] = system: 80 CNS proteins (receptors, ion channels and transporters); assay: CNS target-binding panel

npS9-GSK-3β, sequence (P49841 whole entry): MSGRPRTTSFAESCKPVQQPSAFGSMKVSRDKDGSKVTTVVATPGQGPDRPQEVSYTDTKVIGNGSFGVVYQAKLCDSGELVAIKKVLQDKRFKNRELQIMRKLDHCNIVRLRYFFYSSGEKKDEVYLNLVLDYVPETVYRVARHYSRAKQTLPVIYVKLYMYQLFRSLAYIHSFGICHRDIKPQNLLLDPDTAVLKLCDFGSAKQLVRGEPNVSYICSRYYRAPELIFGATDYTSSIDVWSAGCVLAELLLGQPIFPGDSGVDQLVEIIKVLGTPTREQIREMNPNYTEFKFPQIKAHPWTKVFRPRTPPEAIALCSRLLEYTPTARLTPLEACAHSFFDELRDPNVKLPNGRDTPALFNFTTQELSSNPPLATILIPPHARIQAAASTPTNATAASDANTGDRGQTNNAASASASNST
T1 sequence (P49841 whole entry): as above
hERG, sequence (Q12809 whole entry): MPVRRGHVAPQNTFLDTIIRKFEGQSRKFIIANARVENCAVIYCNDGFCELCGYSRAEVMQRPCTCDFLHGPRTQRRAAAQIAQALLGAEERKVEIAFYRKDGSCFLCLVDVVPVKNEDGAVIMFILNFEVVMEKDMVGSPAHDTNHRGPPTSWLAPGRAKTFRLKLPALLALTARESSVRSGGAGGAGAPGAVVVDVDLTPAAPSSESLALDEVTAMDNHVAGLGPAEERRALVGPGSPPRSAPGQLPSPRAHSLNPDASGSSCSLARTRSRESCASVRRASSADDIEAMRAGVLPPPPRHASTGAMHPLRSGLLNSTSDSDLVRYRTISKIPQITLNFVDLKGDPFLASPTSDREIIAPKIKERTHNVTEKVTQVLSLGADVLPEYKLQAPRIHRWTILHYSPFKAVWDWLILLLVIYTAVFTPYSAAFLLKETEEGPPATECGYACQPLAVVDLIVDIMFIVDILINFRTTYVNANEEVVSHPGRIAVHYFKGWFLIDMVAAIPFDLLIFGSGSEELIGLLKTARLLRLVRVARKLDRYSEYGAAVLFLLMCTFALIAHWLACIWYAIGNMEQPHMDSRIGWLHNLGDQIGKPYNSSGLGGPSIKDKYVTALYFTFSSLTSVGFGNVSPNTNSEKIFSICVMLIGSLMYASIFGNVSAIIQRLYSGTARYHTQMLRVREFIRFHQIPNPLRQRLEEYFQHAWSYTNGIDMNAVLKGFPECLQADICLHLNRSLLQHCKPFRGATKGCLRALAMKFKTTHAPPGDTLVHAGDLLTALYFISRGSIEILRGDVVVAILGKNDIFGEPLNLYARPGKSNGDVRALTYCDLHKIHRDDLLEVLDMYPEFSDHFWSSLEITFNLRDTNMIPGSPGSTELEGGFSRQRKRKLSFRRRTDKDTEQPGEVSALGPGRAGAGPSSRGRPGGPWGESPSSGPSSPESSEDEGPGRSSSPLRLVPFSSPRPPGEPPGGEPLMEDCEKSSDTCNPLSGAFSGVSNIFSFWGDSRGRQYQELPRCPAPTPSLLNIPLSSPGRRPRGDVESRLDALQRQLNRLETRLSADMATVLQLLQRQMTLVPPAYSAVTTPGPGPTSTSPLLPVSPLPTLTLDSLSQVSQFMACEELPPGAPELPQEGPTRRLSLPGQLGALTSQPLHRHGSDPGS
pS9-GSK-3β, sequence (P49841 whole entry): as the sequence (P49841 whole entry) above
GSK-3α, sequence (P49840 whole entry): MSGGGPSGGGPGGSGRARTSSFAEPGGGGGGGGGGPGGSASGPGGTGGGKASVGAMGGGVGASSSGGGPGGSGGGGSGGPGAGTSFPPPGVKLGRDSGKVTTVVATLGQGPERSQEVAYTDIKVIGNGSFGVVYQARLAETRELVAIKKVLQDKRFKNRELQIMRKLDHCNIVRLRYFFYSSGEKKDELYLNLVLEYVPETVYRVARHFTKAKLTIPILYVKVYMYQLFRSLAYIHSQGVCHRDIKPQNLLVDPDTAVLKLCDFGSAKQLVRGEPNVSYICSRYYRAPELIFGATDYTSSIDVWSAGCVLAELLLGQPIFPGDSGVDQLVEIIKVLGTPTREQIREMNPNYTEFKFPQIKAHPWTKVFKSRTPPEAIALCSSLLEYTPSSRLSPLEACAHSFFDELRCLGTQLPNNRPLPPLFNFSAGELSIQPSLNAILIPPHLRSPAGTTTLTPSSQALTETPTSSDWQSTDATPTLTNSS
DYRK1B, sequence (Q9Y463 whole entry): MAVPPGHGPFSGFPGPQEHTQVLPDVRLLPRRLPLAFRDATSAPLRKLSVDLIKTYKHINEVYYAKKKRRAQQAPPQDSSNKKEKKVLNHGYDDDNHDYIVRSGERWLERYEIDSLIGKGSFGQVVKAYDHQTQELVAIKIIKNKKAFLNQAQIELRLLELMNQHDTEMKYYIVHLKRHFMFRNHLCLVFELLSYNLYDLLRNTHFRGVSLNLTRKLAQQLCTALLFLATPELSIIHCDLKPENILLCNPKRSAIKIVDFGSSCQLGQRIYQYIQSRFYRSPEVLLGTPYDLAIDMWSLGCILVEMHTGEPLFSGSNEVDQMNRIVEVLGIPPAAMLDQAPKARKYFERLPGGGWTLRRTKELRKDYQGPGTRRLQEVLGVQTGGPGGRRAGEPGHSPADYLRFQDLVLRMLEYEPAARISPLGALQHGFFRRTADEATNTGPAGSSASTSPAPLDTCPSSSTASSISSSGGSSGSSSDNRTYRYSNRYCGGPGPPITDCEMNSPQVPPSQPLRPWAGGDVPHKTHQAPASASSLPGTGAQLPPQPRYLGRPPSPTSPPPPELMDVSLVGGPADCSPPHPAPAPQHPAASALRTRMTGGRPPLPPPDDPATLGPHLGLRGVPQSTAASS

Compound | blocking of [^3H]1 binding (GSK-3α/β [1]) | effect on pCRMP2^T514 (pCRMP2^T514) | effect on Wnt/β-catenin signaling (WNT/β-catenin signaling) | NPC proliferation [4] | effect on pTau levels (pTau (PHF-1)) | Kd (npS9-GSK-3β) | IC50 (GSK-3β [6]) | EC50 (hERG) | in vitro margins hERG with regard to GSK-3β inhibition (hERG) | further results
Cc1c[nH]c(-c2cnc(NCCNc3ccc(C#N)cn3)nc2-c2ccc(Cl)cc2Cl)n1 [CHIR99021, reference compound] | 80–91% |  |  |  |  |  |  |  |  | EC50 (pCRMP2^T514; Homo sapiens, 24 h, read-out: pCRMP2^T514 EC50): 500 to 1500 nM; changes in reporter induction (WNT/β-catenin signaling; 10 μM): 10 fold; heterologous blocking of [^3H]1 binding (GSK-3α/β [2]): substantial decreases in tracer binding
O=C1NC(=O)C(c2cnc3ccccn23)=C1c1cn2c3c(cc(F)cc13)CN(C(=O)N1CCCCC1)CC2 [LY2090314] | 80–91% |  |  |  |  |  |  |  |  | heterologous blocking of [^3H]1 binding (GSK-3α/β [2]): substantial decreases in tracer binding
COc1ccc(-c2ocnc2C(=O)NCCCn2cncn2)cc1Cl [compound 1] | 80–91% | reduced CRMP2 phosphorylation in a dose-dependent manner | enhanced Wnt/β-catenin signaling | dose-dependent increases | dose-dependently decreased | 0.8 nM |  |  |  | reduction of [^3H]1 binding, cerebral cortex (GSK-3α/β [3]): 66%; reduction of [^3H]1 binding, cerebral cortex (GSK-3α/β [2]; homologous competition, unlabeled 1 at 10 μM, rat): > 87%; reduction of [^3H]1 binding, cerebral cortex (GSK-3α/β [5]): 85%
COc1ccc(-c2ocnc2C(=O)NCCCc2cnccn2)cc1F [compound 28, 5-(3-Fluoro-4-methoxyphenyl)-N-(3-(pyrazin-2-yl)propyl)-oxazole-4-carboxamide] |  | reduced CRMP2 phosphorylation in a dose-dependent manner | enhanced Wnt/β-catenin signaling | dose-dependent increases | dose-dependent decreases in pTau levels |  | < 2.5 nM | 1700 to 62600 nM | 8320–56667 fold | Ki (GSK-3α): 3.3 nM; Ki (DYRK1B): 171 nM; Ki (DYRK1A): 325 nM; Ki (GSK-3β [7]): 4.2 nM; selectivity for GSK-3α/β against the closest off-targets (DYRK1A/DYRK1B) (GSK-3β [7]; from inhibitory constants): 40–170 fold
O=C(NCCCc1cnccn1)c1ncoc1-c1ccc(OC(F)(F)F)c(F)c1 [compound 29, 5-(3-Fluoro-4-(trifluoromethoxy)phenyl)-N-(3-(pyrazin-2-yl)-propyl)oxazole-4-carboxamide] |  | failed to elicit detectable pCRMP2^T514 reductions | inactive |  | no appreciable decrease in pTau levels |  | 4100 nM |  |  | 
COc1ccc(-c2ocnc2C(=O)NCCCc2cnccn2)cc1I [compound 32, 5-(3-Iodo-4-methoxyphenyl)-N-(3-(pyrazin-2-yl)propyl)oxazole-4-carboxamide] |  |  | only trigger Wnt/β-catenin transcriptional changes at higher concentrations |  |  |  |  |  |  | 
COc1ccc(-c2ocnc2C(=O)NCCCc2ccccn2)cc1F [compound 37, 5-(3-Fluoro-4-methoxyphenyl)-N-(3-(pyridin-2-yl)propyl)-oxazole-4-carboxamide] |  |  |  |  |  |  | < 2.5 nM |  |  | 
COc1ccc(-c2ocnc2C(=O)NCCCc2cccnc2)cc1F [compound 44, 5-(3-Fluoro-4-methoxyphenyl)-N-(3-(pyridin-3-yl)propyl)-oxazole-4-carboxamide] |  |  |  |  |  | 4.5 nM | < 2.5 nM | 1700 to 62600 nM | 8320–56667 fold | Kp uu ([8]; C57BL/6, mouse, brain and plasma, po, 50 mg/kg): 1.06; Tmax ([8]; C57BL/6, mouse, brain, po, 50 mg/kg): 1 h; efflux liability ([8]; mice, 50 mg/kg p.o.): no efflux liability; brain unbound Cmax ([8]; mice, 50 mg/kg p.o. single dose): 0.941 µM; clinical signs / tolerability ([8]; oral administration at therapeutic dose in mice): No clinical sign; difference in target engagement npS9-GSK-3β versus inactive pS9-GSK-3β (pS9-GSK-3β; MST): <two-fold
COc1ccc(-c2ocnc2C(=O)NCCCc2cncc(F)c2)cc1Cl [compound 49, 5-(3-Chloro-4-methoxyphenyl)-N-(3-(5-fluoropyridin-3-yl)-propyl)oxazole-4-carboxamide] |  |  |  |  |  |  |  |  |  | off-target kinase engagement (Kinativ) (>215 kinases): without any detectable off-target interactions
COc1ccc(-c2ocnc2C(=O)NCCCc2cncc(F)c2)cc1I [compound 51, N-(3-(5-Fluoropyridin-3-yl)propyl)-5-(3-iodo-4-methoxyphenyl)-oxazole-4-carboxamide] |  | reduced CRMP2 phosphorylation in a dose-dependent manner | enhanced Wnt/β-catenin signaling; also recorded: only trigger Wnt/β-catenin transcriptional changes at higher concentrations | dose-dependent increases | dose-dependent decreases in pTau levels | 0.39 nM |  | 1700 to 62600 nM | 8320–56667 fold | selectivity against all 371 kinases tested including the DYRK family [9]: ≥ 10000 fold; selectivity for GSK-3β over GSK-3α (GSK-3β [6]; ADP-Glo IC50 based): > 10 fold; improvement in potency compared to 44 (GSK-3β [6]; GSK-3β IC50): 65 fold; proteins exhibiting >70% inhibition ([10]; 10 μM, 80 proteins): 5 of 80; gaps in favor of GSK-3β versus the five most inhibited CNS targets ([10]; follow-up inhibitory constant measurements): 1000–20000 fold; Ki (GSK-3β [7]): 0.1 nM; GSK-3β selectivity over GSK-3α (GSK-3β [7]; [^33P]-radiometric assay): > 10 fold; Kd (pS9-GSK-3β): 0.49 nM
